The Kd is a measure of binding affinity in units of concentration. Higher therefore signals lower affinity.

The test system of experiment [1] is ER^LRR. Briefly: Pull-down assay with 6xHis-tagged ER^LRR. The class given is binding, Arabidopsis. The settings on record: Ni resin, SDS-PAGE, Coomassie blue; without TMM^LRR. The gist of the method: (§1)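 Purified C-terminal 6xHis-tagged receptor LRR, from High Five cells, was mixed with excess EPF-family peptide and Ni resin for 30 min on ice. The resin was washed four times in 25 mM Tris pH 8.0, 250 mM NaCl, 15 mM imidazole, then heated 5 min at 100°C in SDS loading buffer. Bound protein was detected by SDS-PAGE with Coomassie staining.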

For experiment [2], the system named is ERL1^LRR. Briefly: Pull-down assay with 6xHis-tagged ERL1^LRR. The class given is binding, Arabidopsis. The note with it: Ni resin, SDS-PAGE, Coomassie blue; without TMM^LRR. The gist of the method:
as §1

The subject of the next experiment is ERL2^LRR. Briefly: Pull-down assay with 6xHis-tagged ERL2^LRR. The settings on record: Ni resin, SDS-PAGE, Coomassie blue; without TMM^LRR. The class given is binding, Arabidopsis. The procedure, abridged:
as §1

Experiment [3] relates to ERL1^LRR–TMM^LRR complex. Briefly: Gel filtration assay with ERL1^LRR–TMM^LRR complex. The note with it: 10 mM Bis-Tris pH 6.0, 100 mM NaCl; incubated 30 min at 4°C. The class given is binding, Arabidopsis. The procedure, abridged: (§2)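 LRR ectodomains were expressed in High Five insect cells by baculovirus at 22°C; for complexes, the ERf and TMM viruses were added together. Protein was purified from the supernatant by Ni-NTA and then size exclusion. Receptor and EPF-family peptide were mixed, held 30 min at 4°C, then run on Superdex 200 in 10 mM Bis-Tris pH 6.0, 100 mM NaCl. Fractions were analysed by SDS-PAGE with Coomassie staining.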
On the technique in general: In gel filtration, larger molecules generally elute earlier.

In experiment [4] the test system is ER^LRR. Briefly: Gel filtration assay with ER^LRR. The class given is binding, Arabidopsis. The settings on record: 10 mM Bis-Tris pH 6.0, 100 mM NaCl; incubated 30 min at 4°C. The procedure, abridged:
as §2

Experiment [5] deals with ERL1^LRR. Briefly: Gel filtration assay with ERL1^LRR. The class given is binding, Arabidopsis. The settings on record: 10 mM Bis-Tris pH 6.0, 100 mM NaCl; incubated 30 min at 4°C. The gist of the method:
as §2

The subject of experiment [6] is ER^LRR–TMM^LRR complex. Put plainly: Gel filtration assay with ER^LRR–TMM^LRR complex. The class given is binding, Arabidopsis. The settings on record: 10 mM Bis-Tris pH 6.0, 100 mM NaCl; incubated 30 min at 4°C. The gist of the method: as §2
For experiment [7], the target named is ERL1^LRR–TMM^LRR complex (Arabidopsis thaliana) (UniProt C0LGW6). Briefly: ITC. In general terms: Isothermal titration calorimetry measures the heat released or taken up as one component is titrated into another.
Experiment [8] concerns the target T1, ERL1^LRR–TMM^LRR complex (Arabidopsis thaliana, UniProt C0LGW6;Q9SSD1).
T1 sequence 1: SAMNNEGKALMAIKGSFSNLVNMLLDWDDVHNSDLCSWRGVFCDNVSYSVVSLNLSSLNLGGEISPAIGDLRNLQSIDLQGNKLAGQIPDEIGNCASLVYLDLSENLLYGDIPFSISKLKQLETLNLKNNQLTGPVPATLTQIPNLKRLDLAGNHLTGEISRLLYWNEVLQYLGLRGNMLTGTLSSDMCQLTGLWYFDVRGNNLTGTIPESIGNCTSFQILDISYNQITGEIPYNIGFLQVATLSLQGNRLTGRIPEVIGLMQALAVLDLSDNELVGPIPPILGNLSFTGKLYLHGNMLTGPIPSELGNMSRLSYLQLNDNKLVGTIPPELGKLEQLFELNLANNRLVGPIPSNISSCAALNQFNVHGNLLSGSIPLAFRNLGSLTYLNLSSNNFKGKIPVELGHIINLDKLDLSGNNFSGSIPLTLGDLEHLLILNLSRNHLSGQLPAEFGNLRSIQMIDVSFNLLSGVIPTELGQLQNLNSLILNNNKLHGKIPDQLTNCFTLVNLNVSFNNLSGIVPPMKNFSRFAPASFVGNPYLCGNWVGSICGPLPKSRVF
T1 sequence 2: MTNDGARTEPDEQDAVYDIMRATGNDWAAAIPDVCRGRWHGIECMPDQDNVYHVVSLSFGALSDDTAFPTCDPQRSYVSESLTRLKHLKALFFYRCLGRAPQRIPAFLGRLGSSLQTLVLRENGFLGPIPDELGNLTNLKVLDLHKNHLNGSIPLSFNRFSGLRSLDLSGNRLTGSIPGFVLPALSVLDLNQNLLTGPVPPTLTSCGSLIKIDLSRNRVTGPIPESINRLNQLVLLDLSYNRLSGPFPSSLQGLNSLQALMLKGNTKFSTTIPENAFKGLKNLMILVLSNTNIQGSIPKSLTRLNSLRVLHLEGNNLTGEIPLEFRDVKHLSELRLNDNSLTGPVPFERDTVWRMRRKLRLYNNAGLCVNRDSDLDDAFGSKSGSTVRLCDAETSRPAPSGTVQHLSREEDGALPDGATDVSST
Briefly: ITC.

In experiment [9] the target is T2, ERL2^LRR, extracellular LRR domain of ERL2 (Arabidopsis thaliana, UniProt Q6XAT2 28-580).
T2 sequence: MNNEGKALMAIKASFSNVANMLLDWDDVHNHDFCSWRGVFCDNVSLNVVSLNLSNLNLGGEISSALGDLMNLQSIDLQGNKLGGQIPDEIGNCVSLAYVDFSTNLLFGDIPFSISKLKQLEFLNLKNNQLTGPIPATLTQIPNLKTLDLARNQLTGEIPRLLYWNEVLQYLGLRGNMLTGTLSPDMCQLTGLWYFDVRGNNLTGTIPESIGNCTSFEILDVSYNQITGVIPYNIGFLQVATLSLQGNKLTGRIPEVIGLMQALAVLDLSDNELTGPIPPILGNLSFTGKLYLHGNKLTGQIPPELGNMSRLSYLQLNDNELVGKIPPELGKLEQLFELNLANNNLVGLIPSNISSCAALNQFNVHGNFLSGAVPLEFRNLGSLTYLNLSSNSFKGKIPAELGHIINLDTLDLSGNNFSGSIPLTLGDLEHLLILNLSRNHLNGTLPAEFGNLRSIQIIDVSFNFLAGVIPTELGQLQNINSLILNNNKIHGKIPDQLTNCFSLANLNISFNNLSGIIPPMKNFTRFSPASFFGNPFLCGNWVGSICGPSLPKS
Briefly: pull-down.

The target in experiment [10] is T3, ER^LRR, extracellular LRR domain of ERECTA (ER) (Arabidopsis thaliana, UniProt Q42371 24-580).
T3 sequence: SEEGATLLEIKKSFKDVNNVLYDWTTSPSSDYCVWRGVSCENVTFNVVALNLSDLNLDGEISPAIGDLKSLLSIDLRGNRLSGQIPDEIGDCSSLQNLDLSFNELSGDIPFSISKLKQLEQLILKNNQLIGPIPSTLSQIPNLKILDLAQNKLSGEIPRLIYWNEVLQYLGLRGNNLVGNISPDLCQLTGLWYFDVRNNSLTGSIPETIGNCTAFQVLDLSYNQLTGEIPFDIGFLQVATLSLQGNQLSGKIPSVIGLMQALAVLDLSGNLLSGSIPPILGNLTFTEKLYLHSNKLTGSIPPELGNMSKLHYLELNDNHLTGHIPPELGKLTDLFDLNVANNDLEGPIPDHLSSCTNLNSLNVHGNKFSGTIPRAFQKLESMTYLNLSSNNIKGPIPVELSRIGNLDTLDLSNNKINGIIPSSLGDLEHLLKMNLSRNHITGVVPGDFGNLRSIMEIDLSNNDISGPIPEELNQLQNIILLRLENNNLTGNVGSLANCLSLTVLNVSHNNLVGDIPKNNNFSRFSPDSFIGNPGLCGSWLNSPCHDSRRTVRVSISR
Put plainly: pull-down.

Experiment [11] addresses T4, ER^LRR–TMM^LRR complex (Arabidopsis thaliana, UniProt Q42371;Q9SSD1).
T4 sequence 1: T3 sequence
T4 sequence 2: T1 sequence 2
Put plainly: SEC.

Experiment [12] concerns the target T5, TMM^LRR, extracellular LRR domain of TOO MANY MOUTHS (TMM) (Arabidopsis thaliana, UniProt Q9SSD1 47-470).
T5 sequence: T1 sequence 2
Briefly: crystal structure.

Experiment [13] deals with T4, ER^LRR–TMM^LRR complex. Briefly: pull-down.

For the molecule “EPFL6: EPF family growth regulatory peptide, residues 106–156 (LGSSPPRCSSKCGRCTPCKPVHVPVPPGTPVTAEYYPEAWRCKCGNKLYMP)”, the “interaction with ER^LRR in pull-down” value in the experiment on ER^LRR [1] is “sufficient for interaction”. The “interaction with ERL1^LRR in pull-down” value in the experiment with ERL1^LRR [2] was “sufficient for interaction”. In the experiment with ERL2^LRR, the “interaction with ERL2^LRR in pull-down” value is “sufficient for interaction”.

“EPF1: cysteine-rich EPF family peptide, residues 53–104, expressed in High Five insect cells (AGSRLPDCSHACGSCSPCRLVMVSFVCASVEEAETCPMAYKCMCNNKSYPVP)”: in the experiment with ERL1^LRR–TMM^LRR complex [3], the “interaction with ERL1^LRR–TMM^LRR in gel filtration (comigration)” value is reported as “strong interaction”. Also, in the experiment with ER^LRR [4], the “interaction with ER^LRR alone in gel filtration” value is given as “no binding”. The “interaction with ERL1^LRR alone in gel filtration” value with ERL1^LRR [5] was “no binding”. In the experiment with ER^LRR–TMM^LRR complex [6], the “interaction with ER^LRR–TMM^LRR in gel filtration (comigration)” value is given as “strong interaction”.

On to “EPFL4–EPF1, swapped EPFL4 mutant with the apical loop region of EPF1 (peptide)”, for which, in [7], the Kd was 420 nM.

Turning to “EPF2: cysteine-rich EPF family peptide, residues 69–120, expressed in insect cells (TGSSLPDCSYACGACSPCKRVMISFECSVAESCSVIYRCTCRGRYYHVPSRA)”, the “interaction with ERL1^LRR–TMM^LRR in gel filtration (comigration)” value in the experiment on ERL1^LRR–TMM^LRR complex [3] is listed as “strong interaction”. Also, in the experiment with ER^LRR [4], the “interaction with ER^LRR alone in gel filtration” value is on record as “no binding”. The “interaction with ER^LRR in pull-down” value in the experiment on ER^LRR [1] is reported as “none of the three ERf proteins displayed interaction”. In addition, the “interaction with ERL1^LRR in pull-down” value with ERL1^LRR [2] is given as “none of the three ERf proteins displayed interaction”. The “interaction with ERL1^LRR alone in gel filtration” value with ERL1^LRR [5] is reported as “no binding”. Further, in the experiment with ER^LRR–TMM^LRR complex [6], the “interaction with ER^LRR–TMM^LRR in gel filtration (comigration)” value is on record as “strong interaction”. The “interaction with ERL2^LRR in pull-down” value in the experiment with ERL2^LRR is listed as “none of the three ERf proteins displayed interaction”.

B1: EPFL4 (CHALLAH-LIKE2, CLL2) peptide, residues 59–109 (peptide)
chain: PGSSPPTCRSKCGKCQPCKPVHVPIQPGLSMPLEYYPEAWRCKCGNKLFMP
In the experiment with ERL1^LRR–TMM^LRR complex [8], B1 returned a Kd of 1300 nM. Besides, the binding result in [9] and in experiment [10] was “binds” in each case.

B2: … PATTERNING FACTOR 1 (EPF1) peptide, residues 53–104 (peptide)
chain: AGSRLPDCSHACGSCSPCRLVMVSFVCASVEEAETCPMAYKCMCNNKSYPVP
For the molecule B2, the binding result (with ER^LRR–TMM^LRR complex [11]; in experiment [12]) was “binds” throughout.

B3: … PATTERNING FACTOR 2 (EPF2) peptide, residues 69–120 (peptide)
chain: TGSSLPDCSYACGACSPCKRVMISFECSVAESCSVIYRCTCRGRYYHVPSRA
As to B3, the binding result (with ER^LRR–TMM^LRR complex [11]; in experiment [12]) was “binds” in each case.

B4: EPF2-6xHis (C-terminally His-tagged EPF2) (peptide)
chain: B3 chain
Turning to B4, the binding result in the experiment with ER^LRR–TMM^LRR complex [13] is given as “binds”.

Values taken from paper PMC5458759 (Genes & Development, 2017).
